Assay results from ChEMBL document CHEMBL3272081, “Oxytocin analogues with combined high smooth muscle and negligible antidiuretic activities. Investigation of position 7 in neurohypophyseal hormones” (J Med Chem, 1976).
The source made the active and inactive calls. The calls are words filed in the database; no cut-off is given here. Bridge positions count the residues as written; N and C are the ends. Square brackets hold non-standard residues; d marks the D form. Peptide text beside a SMILES is read from it. Mpa = O=C(O)CCS

Legend:
[1] = molecular target: T1, Oxytocin receptor (Rattus norvegicus) (UniProt P70536); test: Activity at rat oxytocin receptor in rat uterus assessed as uterotonic activity; format: tissue-based
T1 sequence (whole entry): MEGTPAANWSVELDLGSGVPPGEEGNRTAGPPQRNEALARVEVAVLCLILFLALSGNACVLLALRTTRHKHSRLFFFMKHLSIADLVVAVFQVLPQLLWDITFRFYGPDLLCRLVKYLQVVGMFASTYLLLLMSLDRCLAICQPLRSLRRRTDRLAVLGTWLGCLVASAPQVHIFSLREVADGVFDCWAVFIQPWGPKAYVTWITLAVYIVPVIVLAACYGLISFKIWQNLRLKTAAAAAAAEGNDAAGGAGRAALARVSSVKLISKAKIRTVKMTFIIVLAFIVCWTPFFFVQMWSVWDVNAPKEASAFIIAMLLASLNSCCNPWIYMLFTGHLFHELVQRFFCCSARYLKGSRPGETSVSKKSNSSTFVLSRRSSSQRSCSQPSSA
Procedure, shortened: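 Isolated uterine horns from virgin rats in natural estrus, Holton method as modified by Munsick, bathed in Mg²⁺-free van Dyke–Hastings solution. Specific activity is derived against the USP standard by a Schild four-point design or by matches. Expressed as USP U/mg ± SEM, with at least three animals per determination.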

Rattus norvegicus [2] = species on record: Rattus norvegicus; test: Pressor activity in rat; format: functional
Procedure, shortened: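 Anesthetized male rats, per the U.S. Pharmacopeia. Potency is estimated by matches, with the USP posterior pituitary standard always injected before the analogue. Before each analogue dose, several standard doses are confirmed to give reproducible, unattenuated responses. Reported as USP U/mg ± SEM, five animals.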

Gallus gallus = test: Induction of vasodepressor activity in conscious chicken; format: functional
Oryctolagus cuniculus = species on record: Oryctolagus cuniculus; test: Induction of oxytocic activity in rabbit assessed as milk ejection; format: functional
Rattus norvegicus [3] = species on record: Rattus norvegicus; test: Antidiuretic activity in rat; format: functional, Urine
Procedure, shortened: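 Anesthetized male rats, Jeffers et al. method as modified by Sawyer. Specific activity is obtained against the USP standard using a Schild four-point design or matches. Reported as USP U/mg ± SEM, five animals per determination.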

Rattus norvegicus [4] = test: Induction of vasodepressor activity in anesthetized male rat at 0.5 mg
[5] = molecular target: T2, Oxytocin receptor (Homo sapiens) (UniProt P30559); test: Activity at oxytocin receptor (unknown origin) assessed as oxytocic activity
T2 sequence (whole entry): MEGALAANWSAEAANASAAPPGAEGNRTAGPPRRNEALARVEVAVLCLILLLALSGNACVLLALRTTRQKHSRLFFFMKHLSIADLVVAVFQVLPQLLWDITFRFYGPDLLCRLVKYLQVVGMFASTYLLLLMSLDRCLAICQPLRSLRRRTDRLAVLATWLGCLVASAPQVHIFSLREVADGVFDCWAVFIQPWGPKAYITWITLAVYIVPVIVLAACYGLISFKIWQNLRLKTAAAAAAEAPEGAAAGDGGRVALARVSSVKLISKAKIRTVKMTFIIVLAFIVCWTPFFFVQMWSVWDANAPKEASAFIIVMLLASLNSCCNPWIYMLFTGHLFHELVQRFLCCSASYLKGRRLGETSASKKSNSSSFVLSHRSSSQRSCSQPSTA

[6] = Drug metabolism in rat uterine homogenate assessed as compound inactivation after 60 mins; format: ADME, tissue-based, Uterus; settings: read-out: Drug metabolism
[7] = Drug metabolism in rat uterine homogenate assessed as compound inactivation after 30 mins; format: ADME, tissue-based, Uterus; settings: read-out: Drug metabolism
Rattus norvegicus [8] = species on record: Rattus norvegicus; test: Pressor activity in rat after 45 mins; format: functional, organism-based

| SMILES | Activity [1] [USP-U/mg] | Activity [5] [U/mg] | metabolised at 1 h [6] [%] | metabolised at 0.5 h [7] [%] | Activity (Rattus norvegicus [2]) [USP-U/mg] | Activity (Gallus gallus) [USP-U/mg] | Activity (Oryctolagus cuniculus) [USP-U/mg] | Activity (Rattus norvegicus [3]) | Activity (Rattus norvegicus [4]) [mmHg] | Activity (Rattus norvegicus [8]) |
| --- | --- | --- | --- | --- | --- | --- | --- | --- | --- | --- |
| CC[C@H](C)[C@@H]1NC(=O)[C@H](Cc2ccc(O)cc2)NC(=O)[C@@H](N)CSSC[C@@H](C(=O)N[C@@H](C)C(=O)N[C@@H](CC(C)C)C(=O)NCC(N)=O)NC(=O)[C@H](CC(N)=O)NC(=O)[C@H](CCC(N)=O)NC1=O (H-CYIQNCALG-NH2; disulfide 1-6) | 22 |  |  |  | 0.4 | 4.8 |  | 0.08 USP-U/mg |  |  |
| CC[C@H](C)[C@@H]1NC(=O)[C@H](Cc2ccc(O)cc2)NC(=O)[C@@H](N)CSSC[C@@H](C(=O)NCC(=O)N[C@@H](CC(C)C)C(=O)NCC(N)=O)NC(=O)[C@H](CC(N)=O)NC(=O)[C@H](CCC(N)=O)NC1=O (H-CYIQNCGLG-NH2; disulfide 1-6) | 65 | 68 |  |  | 0.3 | 5.3 | 224 | <=0.01 USP-U/mg | 25 |  |
| CC[C@H](C)[C@@H]1NC(=O)[C@H](Cc2ccc(O)cc2)NC(=O)CCSSC[C@@H](C(=O)N[C@@H](C)C(=O)N[C@@H](CC(C)C)C(=O)NCC(N)=O)NC(=O)[C@H](CC(N)=O)NC(=O)[C@H](CCC(N)=O)NC1=O ([Mpa]YIQNCALG-NH2; disulfide 1-6) | 123 |  |  |  | 0.5 | 9.8 |  | 0.17 USP-U/mg |  |  |
| CC[C@H](C)[C@@H]1NC(=O)[C@H](Cc2ccc(O)cc2)NC(=O)CCSSC[C@@H](C(=O)NCC(=O)N[C@@H](CC(C)C)C(=O)NCC(N)=O)NC(=O)[C@H](CC(N)=O)NC(=O)[C@H](CCC(N)=O)NC1=O ([Mpa]YIQNCGLG-NH2; disulfide 1-6) | 355 |  | 30 | 3 | 0.5 | 17 |  | 0.062 USP-U/mg |  |  |

Continued, in another order:

| Activity [1] [USP-U/mg] | Activity [5] [U/mg] | metabolised at 1 h [6] [%] | metabolised at 0.5 h [7] [%] | SMILES | Activity (Rattus norvegicus [2]) [USP-U/mg] | Activity (Gallus gallus) [USP-U/mg] | Activity (Oryctolagus cuniculus) [USP-U/mg] | Activity (Rattus norvegicus [3]) | Activity (Rattus norvegicus [4]) [mmHg] | Activity (Rattus norvegicus [8]) |
| --- | --- | --- | --- | --- | --- | --- | --- | --- | --- | --- |
| 803 |  |  |  | CC[C@H](C)[C@@H]1NC(=O)[C@H](Cc2ccc(O)cc2)NC(=O)CCSSC[C@@H](C(=O)N2CCC[C@H]2C(=O)N[C@@H](CC(C)C)C(=O)NCC(N)=O)NC(=O)[C@H](CC(N)=O)NC(=O)[C@H](CCC(N)=O)NC1=O | 1.44 | 975 | 541 | 19 USP-U/mg |  |  |
| 546 |  |  |  | CC[C@H](C)[C@@H]1NC(=O)[C@H](Cc2ccc(O)cc2)NC(=O)[C@@H](N)CSSC[C@@H](C(=O)N2CCC[C@H]2C(=O)N[C@@H](CC(C)C)C(=O)NCC(N)=O)NC(=O)[C@H](CC(N)=O)NC(=O)[C@H](CCC(N)=O)NC1=O [OXYTOCIN] | 3.1 | 507 | 440 | 2.7 USP-U/mg |  | Active |
